Values joined by “and” are separate entries in the source; they are usually repeats but may differ in a detail not shown here. Equal entries are not always repeated.
Legend:
MDR1-MDCK monolayer = assay: MDR1-MDCK permeability assay; format: in vitro ADME; conditions: 5 µM, apical to basolateral and basolateral to apical
[1] = system: AKT1, CAMK1, DDR2, GSK-3α, MAPK1, MET, PAK1, PDGFRB, PIM1, PKC-γ, PLK4, and SRC; assay: KinaseSeeker kinase profiling, panel of 12 kinases; format: binding; conditions: at respective RAW264.7 IC50 concentrations (1j 28 µM, 1s 16 µM)
[2] = Metabolic stability in human liver microsomes; format: in vitro ADME
In short: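 Test compound (1 µM, <0.25% DMSO) was incubated at 37 °C with human liver microsomal protein (0.5 mg/mL). Cofactors were added to start reactions at 0, 10, 20, 30 and 60 min, with a 5 µM testosterone positive control. NADPH addition was confirmed by fluorimetry. Compound-to-internal-standard peak-area ratio was read by LC-MS/MS without a standard curve. CLint = elimination rate constant / protein concentration.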

CYP1A2 = target: T1, CYP1A2 (Homo sapiens, UniProt P05177); assay: CYP IC50 in human liver microsomes, CYP1A2; format: in vitro ADME
T1 sequence (P05177 1-516): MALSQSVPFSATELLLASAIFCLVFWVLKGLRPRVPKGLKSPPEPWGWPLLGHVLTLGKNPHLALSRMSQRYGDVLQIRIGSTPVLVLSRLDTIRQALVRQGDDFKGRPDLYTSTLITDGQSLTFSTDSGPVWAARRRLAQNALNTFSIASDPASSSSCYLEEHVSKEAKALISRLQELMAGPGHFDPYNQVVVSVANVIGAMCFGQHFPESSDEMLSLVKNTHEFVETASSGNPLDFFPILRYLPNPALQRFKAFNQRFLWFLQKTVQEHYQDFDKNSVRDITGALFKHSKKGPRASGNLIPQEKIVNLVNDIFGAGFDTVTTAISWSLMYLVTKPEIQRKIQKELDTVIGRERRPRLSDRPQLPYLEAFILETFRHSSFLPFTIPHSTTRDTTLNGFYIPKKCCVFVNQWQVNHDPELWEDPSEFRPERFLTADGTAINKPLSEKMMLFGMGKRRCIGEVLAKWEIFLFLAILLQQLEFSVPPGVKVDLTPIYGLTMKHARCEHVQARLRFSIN
In short: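 Test compound was run at eight concentrations (0–100 µM), with α-naphthoflavone as positive control. Protein was precipitated and acetaminophen formation measured by LC-MS/MS. IC50 came from a sigmoidal nonlinear regression fit.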

[3] = Metabolic stability in rat liver S9 fractions; format: in vitro ADME
In short: (§1)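 Test compound (1 µM, <0.25% DMSO) was incubated at 37 °C with pooled liver S9 protein (1 mg/mL) and 1 mM each of NADPH, UDPGA, PAPS and GSH. Cofactors were added to start reactions at 0, 10, 20, 30 and 60 min, with testosterone and 7-hydroxycoumarin (20 µM each) as positive controls. Depletion was followed by LC-MS/MS peak-area ratio to internal standard, without a standard curve. CLint = k/P.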

[4] = Metabolic stability in human liver S9 fractions; format: in vitro ADME
In short: as §1

human whole blood = assay: Agonism / hemolysis in human whole blood; format: cell-based; conditions: up to 1 mM
In short: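 Human whole blood from healthy consenting donors, anticoagulated with lepirudin (final 50 µg/mL), was added to tubes holding test compound or PBS with Ca2+/Mg2+. It was preincubated 5–10 min at 37 °C, then given E. coli 0111:B4 ultra-pure LPS (100 ng/mL) or endotoxin-free PBS and rotated 2 h at 37 °C. EDTA (final 10 mM) was added, and plasma TNF-α, IL-8 and IL-6 were measured by singleplex Bio-plex.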

PKC-γ = PKC-γ (Homo sapiens, UniProt P05129); assay: KinaseSeeker kinase profiling, PKC-γ; format: binding; conditions: read-out: inhibition of PKC-γ (most inhibited kinase)
[5] = system: LPS-induced NO production in RAW 264 macrophage cells; assay: Suppression of LPS-induced NO production in RAW 264.7 macrophage cells; format: cell-based
MARK1 = MARK1 (Homo sapiens, UniProt Q9P0L2); assay: KinaseSeeker kinase profiling, MARK1; format: binding; conditions: read-out: inhibition of MARK1 (most inhibited kinase)
MARK1, sequence (Q9P0L2 whole entry, species assumed): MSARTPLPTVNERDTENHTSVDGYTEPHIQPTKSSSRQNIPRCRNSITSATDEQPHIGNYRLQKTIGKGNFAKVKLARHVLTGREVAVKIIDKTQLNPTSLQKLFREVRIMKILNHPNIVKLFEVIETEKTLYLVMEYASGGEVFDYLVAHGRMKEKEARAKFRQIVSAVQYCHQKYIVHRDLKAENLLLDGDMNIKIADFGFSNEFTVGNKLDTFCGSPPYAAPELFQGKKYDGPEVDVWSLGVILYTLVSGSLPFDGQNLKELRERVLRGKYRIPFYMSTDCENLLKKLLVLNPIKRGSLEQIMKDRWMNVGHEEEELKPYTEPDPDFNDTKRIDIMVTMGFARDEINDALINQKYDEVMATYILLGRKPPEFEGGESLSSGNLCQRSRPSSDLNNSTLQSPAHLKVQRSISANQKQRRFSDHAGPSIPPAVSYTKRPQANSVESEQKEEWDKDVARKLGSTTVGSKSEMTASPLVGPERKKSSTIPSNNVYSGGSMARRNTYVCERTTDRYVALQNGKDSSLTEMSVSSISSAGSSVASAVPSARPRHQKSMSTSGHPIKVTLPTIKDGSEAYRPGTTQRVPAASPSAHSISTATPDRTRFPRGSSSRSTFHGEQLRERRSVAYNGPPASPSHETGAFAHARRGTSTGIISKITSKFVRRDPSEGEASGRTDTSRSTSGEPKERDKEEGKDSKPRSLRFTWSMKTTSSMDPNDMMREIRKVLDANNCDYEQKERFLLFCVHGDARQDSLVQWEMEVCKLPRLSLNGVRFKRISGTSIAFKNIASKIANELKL

Structure (SMILES)	activity retained by the majority of the kinases [1]	maximal inhibition of any kinase of the panel [1] [%]	agonistic effects with respect to cytokine release or hemolysis (human whole blood)	suppression of NO signaling (in words) [5]	other results
CCOc1ccc(OCC(O)CN(C)Cc2c(C)nn(Cc3ccccc3Cl)c2C)cc1 (stereo not drawn) [1j, 1-(((1-(2-chlorobenzyl)-3,5-dimethyl-1H-pyrazol-4-yl)methyl)(methyl)amino)-3-(4-ethoxyphenoxy)propan-2-ol]	> 95%	≤ 27	no agonistic effects	–	brain-blood barrier permeability classification (MDR1-MDCK monolayer): high; microsomal CLint [2]: > 700 µL/min/mg; IC50 (CYP1A2): > 100 µM; microsomal CLint [3]: > 350 µL/min/mg; microsomal CLint at 1 µM [4]: 300 µL/min/mg; inhibition at 28 µM (PKC-γ): 22.4%
Cc1nn(Cc2ccccc2)c(C)c1CN(C)CC(O)COc1ccccc1 (stereo not drawn) [1a, 1-(((1-benzyl-3,5-dimethyl-1H-pyrazol-4-yl)methyl)(methyl)amino)-3-phenoxypropan-2-ol]	–	–	no agonistic effects	ineffective at suppressing NO signaling	–
CCOc1ccc(OCC(O)CN(C)Cc2c(C)nn(Cc3ccccc3OC)c2C)cc1 (stereo not drawn) [1g]	–	–	–	no detectable NO suppression	–
Cc1nn(Cc2ccccc2Cl)c(C)c1CN(C)CC(O)COc1ccc(Cl)cc1 (stereo not drawn) [1s]	> 95% and 95%	≤ 27	–	–	inhibition at 16 µM (MARK1): 26.7%

Source: paper PMC3131463 (Journal of medicinal chemistry, 2011)
